Results on 1 substance are retold here after publication PMC7814465 (Cell reports, 2020).

The test system of one experiment is Impα1. Put plainly: Pull-down with purified Impα1. Type of experiment: binding. To be noted: biotinylated peptide, purified Impα1, Figure S1E. The method, boiled down: (§1)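 Streptavidin beads were blocked with 20 mg/ml ovalbumin, then loaded overnight with 5 µg biotinylated DPR peptide per reaction. 5 µg purified prey protein was added in 50 mM Tris pH 7.5, 200 mM NaCl, 1 mM MgCl2, 5% glycerol, 2 mM DTT, 2 mg/ml BSA. After washes, bound protein was eluted in SDS loading buffer and analysed by SDS-PAGE with Sypro-Ruby staining. Two independent replicates.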

The test system of experiment [1] is TDP-43 (TDP-43-Tev-MBP/MBP-Tev-TDP-43-GFP). Put plainly: TDP-43 condensate formation with DPRs, microscopy. It counts as biochemical. As to conditions: TMR-labeled DPR, equimolar (1x) or two-fold (2x), 2 μM TDP-43/TDP-43-GFP, Tev cleavage, 200 mM NaCl, pH 7.5. The method, boiled down:
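Size-exclusion-purified TDP-43-MBP-His (2 μM) was mixed with substoichiometric MBP-TDP-43-GFP-His (1:4–1:5). Condensates were imaged by laser scanning confocal microscopy.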

Experiment [2] concerns GCR2-GFP2 reporter in HeLa cells. The experiment can be described thus: Diffusion of reporter without NLS into nucleus. Type of experiment: cell-based. As to conditions: 10 µM TMR-GR25, 2 h; three independent experiments, 43-102 cells.
The subject of experiment [3] is Impβ (His-S-Impβ, in the absence of Impα). Put plainly: Sedimentation assay, Impβ alone. It counts as biochemical. The method, boiled down:
(§2)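 Protein was 1 µM purified NTR alone, or 500 nM Impα with 500 nM Impβ. Samples were centrifuged 15 min at 21,000 g, 4°C. Equal volumes of supernatant and pellet were analysed by SDS-PAGE with Sypro-Ruby stain or western blot.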

A further experiment has as its system TNPO3. Put plainly: Pull-down from HeLa cytosol, TNPO3. It counts as binding. As to conditions: biotinylated peptide, western blot. The method, boiled down:
(§3)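 It was cleared at 21,000 g, 4°C. Cytosol was incubated under physiological buffer conditions with biotinylated DPR peptides immobilized on ovalbumin-blocked streptavidin beads, and bound NTRs were detected by western blot.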
In general terms: In western blotting, separated proteins are transferred to a membrane and probed.

Another experiment concerns Impα3 (His-Impα3). Put plainly: SDD-AGE oligomer formation, Impα3. Type of experiment: biochemical, rat. As to conditions: 10-fold molar excess: 2 μM importin, 20 μM TMR-DPR, pH 7.5, 200 mM NaCl, 1 h RT.
The test system of experiment [4] is Impα3. The experiment can be described thus: Pull-down from HeLa cytosol, Impα3. As to conditions: biotinylated peptide, western blot. Type of experiment: binding. The method, boiled down: (§4)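 Biotin-DPR bait (5 μg per 10 μl beads) immobilised overnight with 2 mg/ml ovalbumin. Prey bound in B-buffer with 2 mg/ml BSA, washed without BSA, eluted in 2× SDS loading buffer. Two independent replicates.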

Another experiment deals with CRM1. The experiment can be described thus: Sedimentation assay, CRM1. It counts as biochemical. The method, boiled down: as §2
For a further experiment, the system named is Imp7. The experiment can be described thus: Pull-down from HeLa cytosol, Imp7. Type of experiment: binding. To be noted: biotinylated peptide, western blot. The method, boiled down:
as §4

Experiment [5] deals with GCR2-GFP2 reporter in cytoplasm. The experiment can be described thus: FRAP of cytoplasmic GCR2-GFP2 reporter. Type of experiment: cell-based. As to conditions: 10 µM GR25, 2 h, dexamethasone; 34-38 cells, two independent experiments.
The next experiment relates to Impβ. The experiment can be described thus: Pull-down from HeLa cytosol, Impβ. It counts as binding. As to conditions: biotinylated peptide, western blot. The method, boiled down: as §4
The subject of the next experiment is Impb. To be noted: FRET sensors and bead Halo assays; ref Hayes et al., 2019; cited from earlier work.
For the next experiment, the system named is GAPDH in HeLa cytosol. The experiment can be described thus: Sedimentation assay from HeLa cytosol, GAPDH. Type of experiment: biochemical. To be noted: highest GR/PR concentrations.
In experiment [6] the test system is Impα3. The experiment can be described thus: Pull-down with purified Impα3. Type of experiment: binding, rat. To be noted: biotinylated peptide, purified Impα3, pH 7.5, 200 mM NaCl. The method, boiled down: as §1
Another experiment concerns the target T1, TNPO1 (Homo sapiens, UniProt Q92973).
T1 sequence (Q92973 1-898): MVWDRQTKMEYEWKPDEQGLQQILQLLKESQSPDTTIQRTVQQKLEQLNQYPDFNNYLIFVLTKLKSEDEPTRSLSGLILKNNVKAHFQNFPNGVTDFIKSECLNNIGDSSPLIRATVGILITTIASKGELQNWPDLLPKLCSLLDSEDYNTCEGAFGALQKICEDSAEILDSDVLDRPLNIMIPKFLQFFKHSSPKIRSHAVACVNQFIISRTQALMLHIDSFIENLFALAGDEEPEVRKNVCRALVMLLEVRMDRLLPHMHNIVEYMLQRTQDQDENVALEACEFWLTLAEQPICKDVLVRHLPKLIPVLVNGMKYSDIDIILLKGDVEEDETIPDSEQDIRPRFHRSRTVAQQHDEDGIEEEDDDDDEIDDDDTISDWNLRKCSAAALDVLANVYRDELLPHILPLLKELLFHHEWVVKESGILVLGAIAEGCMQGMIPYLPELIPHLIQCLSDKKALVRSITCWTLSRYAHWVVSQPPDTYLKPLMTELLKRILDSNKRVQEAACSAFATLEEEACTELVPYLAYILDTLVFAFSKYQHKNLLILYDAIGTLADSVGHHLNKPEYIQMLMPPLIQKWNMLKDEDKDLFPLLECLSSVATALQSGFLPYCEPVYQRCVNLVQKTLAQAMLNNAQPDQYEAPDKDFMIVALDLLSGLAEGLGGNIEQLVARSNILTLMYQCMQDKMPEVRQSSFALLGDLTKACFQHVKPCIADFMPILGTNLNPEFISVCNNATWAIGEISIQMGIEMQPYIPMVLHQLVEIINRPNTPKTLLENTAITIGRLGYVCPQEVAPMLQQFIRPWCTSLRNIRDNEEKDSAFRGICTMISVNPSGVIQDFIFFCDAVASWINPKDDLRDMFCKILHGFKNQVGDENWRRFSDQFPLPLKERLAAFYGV
The experiment can be described thus: Pull-down from HeLa cytosol, TNPO1. Type of experiment: binding. To be noted: biotinylated peptide, western blot. The method, boiled down:
as §3

The subject of experiment [7] is nuclear import of GCR2-GFP2-cNLS in HeLa cells. Put plainly: Hormone-induced nuclear import assay, cNLS reporter. To be noted: 10 µM TMR-GR25, 2 h; three independent experiments, 14-61 cells. Type of experiment: cell-based. The method, boiled down:
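HeLa cells were passaged at least twice in DMEM with 10% dialyzed FBS and expressed the GCR2-GFP2-MBP-cNLS reporter. They were pre-incubated 2 h with 10 µM TMR-labeled DPR peptide added once to serum-free imaging medium. Import was induced with 5 µM (final) dexamethasone, and spinning-disk live imaging ran 40–50 min at 2.5-min intervals. Only peptide-positive cells were quantified. N/C ratio is given as mean ± SEM of three experiments, with area under the curve compared by unpaired t test.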

The next experiment concerns TNPO1 (His-TNPO1). The experiment can be described thus: SDD-AGE oligomer formation, TNPO1. To be noted: 10-fold molar excess: 2 μM importin, 20 μM TMR-DPR, pH 7.5, 200 mM NaCl, 1 h RT. It counts as biochemical.
Setting [8] is: 10-fold molar excess of TMR-labeled DPR, n = 3.
Where [9] appears, read: extremely high concentrations (up to 40x).

Regarding “poly-GR: arginine-rich dipeptide repeat protein species; in the experiments mostly GR25”, the “direct binding in pull-down” value in the experiment with Impα1 and in the experiment with Impα3 [6] was “preferentially to poly-GR” in each case. Further, the TDP-43 condensate formation result in experiment [1] was “formation of condensates”. In experiment [2], the “diffusion of reporter without NLS into nucleus (N/C ratio)” value is on record as “only mildly affected”. Further, in experiment [3] (setting [8]), the “solubility of Impβ” value is “remained mainly soluble”. Besides, in [3] (setting [9]), the “precipitation of Impβ, titration” value is given as “only partial or no precipitation”. For the same substance, the binding in pull-down entry is “bound preferentially to poly-GR” with TNPO3; “bound equally to both poly-GR and poly-PR” in the experiment with Impα3 [4]; “bound equally to both poly-GR and poly-PR” with Imp7; “bound equally to both poly-GR and poly-PR” with Impβ; “bound preferentially to poly-GR” with TNPO1. In the experiment with Impα3 (His-Impα3), the “oligomer formation of Impα3 (SDS-resistant)” value was “SDS-resis-tant oligomers”. Also, the “solubility of CRM1” value in the experiment on CRM1 (setting [8]) is given as “remained mainly soluble”. In addition, the “precipitation of CRM1, titration” value in the experiment on CRM1 (setting [9]) is on record as “only partial or no precipitation”. Further, in experiment [5], the “mobility of GCR2-GFP2 reporter in cytoplasm (FRAP)” value is “unchanged”. Moreover, the “direct binding to Impb in vitro” value with Impb is given as “direct binding”. Also, in the experiment with GAPDH in HeLa cytosol, the “precipitation of GAPDH from HeLa cytosol” value is listed as “not precipitated”. The “nuclear import of cNLS reporter (N/C ratio)” value in experiment [7] is listed as “reduced nuclear import”. Moreover, the “oligomer formation of TNPO1 (SDS-resistant)” value in the experiment on TNPO1 (His-TNPO1) is listed as “SDS-resis-tant oligomers”.
